Experiments:
MDA-MB-231 [1] = assay: Cytotoxicity against human MDA-MB-231 cells assessed as inhibition of cell growth measured after 24 hrs by MTT assay; type: functional, cell-based; conditions: MDA-MB-231, 24 h
Summary of the method: (§1)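 MTT viability assay, 24 h exposure to a concentration series, 10^4 cells/well. Cancer lines were in DMEM (BT549, MDA-MB-231) or RPMI-1640 (HCT116, SW620) with 10% FBS. MCF10A and NCM460 were in DMEM with 20% FBS and 10 ng/ml EGF. MTT at 5 mg/mL for 4 h at 37 °C, formazan dissolved in DMSO, A490. IC50 from curve fit; mean ± SD, at least 6 experiments.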

BT-549 [2] = assay: Induction of apoptosis in human BT-549 cells assessed as late apoptotic cells at 0.5 uM measured after 6 hrs by Annexin V-FITC/PI staining based flow cytometry method (reference value: 0.11%); type: functional
Summary of the method: (§2)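 Cells seeded at 1×10^6 per well and treated with 0.5 µM for 6 h. Floating and adherent cells pooled, stained with Annexin V-FITC for 10 min and propidium iodide for 5 min, then analysed immediately by flow cytometry in FITC and PC5.5 channels. Mean ± SD, n = 3.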

HCT-116 [3] = assay: Induction of apoptosis in human HCT-116 cells assessed as viable cells at 0.5 uM measured after 6 hrs by Annexin V-FITC/PI staining based flow cytometry method (reference value: 98.18%); type: functional; conditions: read-out: Activity; summary of the method: as §2
BT-549 [4] = assay: Cytotoxicity against human BT-549 cells assessed as inhibition of cell growth measured after 24 hrs by MTT assay; type: functional, cell-based; conditions: BT-549, 24 h; summary of the method: as §1
HCT-116 [5] = assay: Induction of apoptosis in human HCT-116 cells assessed as early apoptotic cells at 0.5 uM measured after 6 hrs by Annexin V-FITC/PI staining based flow cytometry method (reference value: 1.39%); type: functional; summary of the method: as §2
[6] = target: T1, Nuclear receptor subfamily 4immunitygroup A member 1 (Homo sapiens, UniProt P22736); assay: Binding affinity to recombinant human N-terminal His-tagged Nur77-LBD (367 to 598 residues) expressed in Escherichia coli BL21 DE3 by surface plasmon resonance assay
T1 sequence (P22736 whole entry, the tested form may be a part): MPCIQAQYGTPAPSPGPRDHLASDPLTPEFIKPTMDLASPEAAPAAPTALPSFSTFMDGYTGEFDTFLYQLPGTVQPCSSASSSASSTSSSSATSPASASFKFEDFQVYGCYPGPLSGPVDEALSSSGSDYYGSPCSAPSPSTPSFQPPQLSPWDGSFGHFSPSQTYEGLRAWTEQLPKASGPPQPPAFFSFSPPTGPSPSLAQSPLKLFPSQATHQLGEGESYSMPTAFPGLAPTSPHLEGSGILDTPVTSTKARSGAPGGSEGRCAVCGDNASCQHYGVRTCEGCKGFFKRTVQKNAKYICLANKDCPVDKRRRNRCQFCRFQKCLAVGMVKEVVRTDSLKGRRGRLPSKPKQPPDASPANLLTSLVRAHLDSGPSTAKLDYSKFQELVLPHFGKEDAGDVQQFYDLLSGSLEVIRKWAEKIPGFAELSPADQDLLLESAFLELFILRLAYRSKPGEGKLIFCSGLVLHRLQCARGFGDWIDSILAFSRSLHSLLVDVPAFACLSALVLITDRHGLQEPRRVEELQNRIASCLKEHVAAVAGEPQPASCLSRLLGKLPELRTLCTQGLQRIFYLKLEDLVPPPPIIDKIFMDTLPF
Summary of the method: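 His-tagged human Nur77-LBD (367–598) from E. coli BL21 DE3, diluted to 0.05 mg/mL in 10 mM NaAc pH 5.0 and amine-coupled to a CM5 chip (~9000 RU). Compounds at 0.01–5 µM in PBS with 0.4% DMSO, 25 °C, 30 µL/min; 150 s association, 420 s dissociation, regeneration with 10 mM glycine-HCl pH 2.5. Reference- and blank-subtracted; Kd from global 1:1 kinetic fit.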

HCT-116 [7] = assay: Induction of apoptosis in human HCT-116 cells assessed as late apoptotic cells at 0.5 uM measured after 6 hrs by Annexin V-FITC/PI staining based flow cytometry method (reference value: 0.06%); type: functional; summary of the method: as §2
SW-620 [8] = assay: Induction of apoptosis in human SW-620 cells assessed as late apoptotic cells at 0.5 uM measured after 6 hrs by Annexin V-FITC/PI staining based flow cytometry method (reference value: 0.05%); type: functional; summary of the method: as §2
SW-620 [9] = assay: Induction of apoptosis in human SW-620 cells assessed as necrotic cells at 0.5 uM measured after 6 hrs by Annexin V-FITC/PI staining based flow cytometry method (reference value: 0.26%); type: functional; summary of the method: as §2
HCT-116 [10] = assay: Induction of apoptosis in human HCT-116 cells assessed as necrotic cells at 0.5 uM measured after 6 hrs by Annexin V-FITC/PI staining based flow cytometry method (reference value: 0.37%); type: functional; summary of the method: as §2
MCF-10A = assay: Cytotoxicity against human MCF-10A cells assessed as inhibition of cell growth measured after 24 hrs by MTT assay; type: cell-based; conditions: Homo sapiens, MCF-10A, 24 h; summary of the method: as §1
MDA-MB-231 [11] = assay: Induction of apoptosis in human MDA-MB-231 cells assessed as necrotic cells at 0.5 uM measured after 6 hrs by Annexin V-FITC/PI staining based flow cytometry method (reference value: 0.11%); type: functional; summary of the method: as §2
[12] = target: T1, Nuclear receptor subfamily 4immunitygroup A member 1; assay: Binding affinity to recombinant human N-terminal His-tagged Nur77-LBD (367 to 598 residues) expressed in Escherichia coli BL21 DE3 by flourescence quenching assay
Summary of the method: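 Human Nur77-LBD (367–598), N-terminal His tag, pET15b in E. coli BL21 DE3, Ni resin purified. Nur77-LBD at 1 µM in PBS in a quartz cell, titrated with compound over 0.01–1 µM at 25 °C. Excitation 280 nm, emission scanned 300–500 nm; peak intensity at 330 nm versus compound concentration fitted to a reported formula for Kd.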

SW-620 [13] = assay: Cytotoxicity against human SW-620 cells assessed as inhibition of cell growth measured after 24 hrs by MTT assay; type: functional, cell-based; conditions: SW-620, 24 h; summary of the method: as §1
MDA-MB-231 [14] = assay: Induction of apoptosis in human MDA-MB-231 cells assessed as early apoptotic cells at 0.5 uM measured after 6 hrs by Annexin V-FITC/PI staining based flow cytometry method (reference value: 1.27%); type: functional; summary of the method: as §2
BT-549 [15] = assay: Induction of apoptosis in human BT-549 cells assessed as viable cells at 0.5 uM measured after 6 hrs by Annexin V-FITC/PI staining based flow cytometry method (reference value: 98.51%); type: functional; conditions: read-out: Activity; summary of the method: as §2
MDA-MB-231 [16] = assay: Induction of apoptosis in human MDA-MB-231 cells assessed as late apoptotic cells at 0.5 uM measured after 6 hrs by Annexin V-FITC/PI staining based flowcytometry method (reference value: 0.11%); type: functional; summary of the method: as §2
SW-620 [17] = assay: Induction of apoptosis in human SW-620 cells assessed as early apoptotic cells at 0.5 uM measured after 6 hrs by Annexin V-FITC/PI staining based flow cytometry method (reference value: 1.02%); type: functional
MDA-MB-231 [18] = assay: Induction of apoptosis in human MDA-MB-231 cells assessed as viable cells at 0.5 uM measured after 6 hrs by Annexin V-FITC/PI staining based flow cytometry method (reference value: 98.51%); type: functional; conditions: read-out: Activity; summary of the method: as §2
BT-549 [19] = assay: Induction of apoptosis in human BT-549 cells assessed as necrotic cells at 0.5 uM measured after 6 hrs by Annexin V-FITC/PI staining based flow cytometry method (reference value: 0.11%); type: functional; summary of the method: as §2
HCT-116 [20] = assay: Cytotoxicity against human HCT-116 cells assessed as inhibition of cell growth measured after 24 hrs by MTT assay; type: functional, cell-based; conditions: Homo sapiens, HCT-116, 24 h; summary of the method: as §1
NCM460 = assay: Cytotoxicity against human NCM460 cells assessed as inhibition of cell growth measured after 24 hrs by MTT assay; type: cell-based; conditions: Homo sapiens, NCM460, 24 h; summary of the method: as §1
BT-549 [21] = assay: Induction of apoptosis in human BT-549 cells assessed as early apoptotic cells at 0.5 uM measured after 6 hrs by Annexin V-FITC/PI staining based flow cytometry method (reference value: 1.27%); type: functional; summary of the method: as §2
[22] = MRT(0 to t) in male/female Sprague-Dawley rat at 0.5 mg/kg, iv measured for 36 hrs by LC-MS/MS analysis; type: ADME, organism-based; conditions: in vivo
Summary of the method: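 Sprague-Dawley rats (200–220 g), four per route group (2 male, 2 female), given 0.5 mg/kg IV or 5 mg/kg orally in DMSO/T-80/H2O (1:5:94). Heparinized blood was sampled at 5 min–36 h after IV and at 0.5, 1, 3, 4, 6, 8, 10, 12, 24 and 36 h after oral dosing. Plasma was methanol (2% HCl)-precipitated with carbamazepine internal standard and quantified by LC-MS/MS. Parameters reported as mean ± SD.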

| Kd [6] | Kd [12] | SMILES | IC50 (MDA-MB-231 [1]) | Activity (BT-549 [2]) | viability at 0.5 µM (HCT-116 [3]) | IC50 (BT-549 [4]) | Activity (HCT-116 [5]) | Activity (HCT-116 [7]) | Activity (SW-620 [8]) | Activity (SW-620 [9]) | Activity (HCT-116 [10]) | IC50 (MCF-10A) | Activity (MDA-MB-231 [11]) | IC50 (SW-620 [13]) | Activity (MDA-MB-231 [14]) | viability at 0.5 µM (BT-549 [15]) | Activity (MDA-MB-231 [16]) | Activity (SW-620 [17]) | viability at 0.5 µM (MDA-MB-231 [18]) | Activity (BT-549 [19]) | other results |
| --- | --- | --- | --- | --- | --- | --- | --- | --- | --- | --- | --- | --- | --- | --- | --- | --- | --- | --- | --- | --- | --- |
| 110 nM | 217 nM | CS(=O)(=O)[O-].FC(F)(F)c1ccc([C+](c2c[nH]c3ccccc23)c2c[nH]c3ccccc23)cc1 | 220 nM | 4.21% | 81.6% | 170 nM | 11.05% | 3.58% | 15.18% | 1.47% | 3.81% | 4.29 µM | 1.47% | 180 nM | 12.18% | 74% | 0.65% | 12.97% | 85.7% | 1.17% | IC50 (HCT-116 [20]): 270 nM; IC50 (NCM460): 6.84 µM; Activity (BT-549 [21]): 20.65% |
| 33 nM | 66 nM | CS(=O)(=O)[O-].Cn1cc([C+](c2ccc(C(F)(F)F)cc2)c2c[nH]c3ccccc23)c2ccccc21 | 60 nM | 10.97% | 33.3% | 40 nM | 44.48% | 19.94% | 62.95% | 0.38% | 2.3% | 2.19 µM | 0.74% | 100 nM | 62.49% | 14.4% | 3.04% | 29.59% | 33.7% | 0.88% | MRT [22]: 33.6 min; IC50 (HCT-116 [20]): 90 nM; IC50 (NCM460): 4.63 µM; Activity (BT-549 [21]): 73.75% |
